Results on six compounds are retold here after ChEMBL document CHEMBL1155883, “5-Alkyl-6-benzyl-2-(2-oxo-2-phenylethylsulfanyl)pyrimidin-4(3H)-ones, a series of anti-HIV-1 agents of the dihydro-alkoxy-benzyl-oxopyrimidine family with peculiar structure-activity relationship profile” (J Med Chem, 2008).

Each structure is given as a SMILES string. pEC50: −log10 of the molar value.

In data set [1] the test system is Human immunodeficiency virus 1. Kind of data set: Resistance index, ratio of EC50 for drug-resistant HIV1 isolate with reverse transcriptase Y188L mutation to EC50 for wild type HIV1 NL4-3. It is filed as functional. The essentials:
(§1)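 Fold resistance is the EC50 against the K103N, Y181C or Y188L mutant strain divided by the EC50 against wt NL4-3. Each EC50 is from MT-4 cells infected in the presence of different drug concentrations, with viability read by MTT at day 5 postinfection.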

Data set [2] deals with Human immunodeficiency virus 1. Kind of data set: Resistance index, ratio of EC50 for drug-resistant HIV1 isolate with reverse transcriptase Y181C mutation to EC50 for wild type HIV1 NL4-3. It is filed as functional. The method in brief: as §1
Data set [3] deals with Human immunodeficiency virus type 1 reverse transcriptase (Human immunodeficiency virus 1), Q72547 [K103N].
Data set [4] concerns Human immunodeficiency virus 1. Put plainly: Antiviral activity against HIV1 NL4-3 in human MT4 cells assessed as inhibition of virus-induced cytopathogenicity by MTT assay. The format is functional, organism-based. Particulars: Human immunodeficiency virus 1, NL4-3, MT4. The method in brief: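 MT-4 lymphoid cells infected with wild-type HIV-1 NL4-3 in the presence of a range of compound concentrations. Viable cells were counted by MTT colorimetric read-out at day 5 post-infection. EC50 is the concentration giving 50% protection from virus-induced cytopathic effect. Means ± SD from at least two or three experiments.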

In data set [5] the test system is Human immunodeficiency virus 1. Put plainly: Resistance index, ratio of ID50 for reverse transcriptase Y181I mutant to IC50 for wild-type HIV1 reverse transcriptase. The essentials: (§2)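 Recombinant wt and K103N, L100I or Y181I HIV-1 RT (>95% pure), 2-4 nM. RNA-dependent DNA polymerase assay on 0.5 µg poly(rA)/oligo(dT) 10:1 (0.3 µM 3'-OH ends) with 10 µM [3H]-dTTP and 8% final DMSO. Aliquots taken every 2 min. Inhibitor range 0.2-5× ID50, fitted to a noncompetitive model. Fold resistance is mutant ID50 divided by wt ID50.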

The subject of data set [6] is Human immunodeficiency virus type 1 reverse transcriptase (Human immunodeficiency virus 1), Q72547 [L100I].
Data set [7] relates to Human immunodeficiency virus 1. Kind of data set: Antiviral activity against HIV1 isolates with reverse transcriptase K103N mutation in human MT4 cells assessed as inhibition of virus-induced cytopathogenicity by MTT assay. The format is functional, organism-based. Particulars: Human immunodeficiency virus 1, MT4. The method in brief: (§3)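 MT-4 lymphoid cells infected with HIV-1 carrying RT K103N, Y181C or Y188L, in the presence of different drug concentrations. Viable cells counted at day 5 postinfection by MTT colorimetric assay. EC50 is the concentration that inhibits 50% of the HIV-induced cytopathic effect.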
(Cytopathic effects are the visible damage that an infection or toxin causes in cultured cells.)

The test system of data set [8] is Human immunodeficiency virus 1. Put plainly: Antiviral activity against HIV1 isolates with reverse transcriptase Y188L mutation in human MT4 cells assessed as inhibition of virus-induced cytopathogenicity by MTT assay. To be noted: Human immunodeficiency virus 1, MT4. It is filed as functional, organism-based. The essentials: as §3
Data set [9] deals with Human immunodeficiency virus 1. Put plainly: Resistance index, ratio of EC50 for drug-resistant HIV1 isolate with reverse transcriptase K103N mutation to EC50 for wild type HIV1 NL4-3. It is filed as functional. The method in brief: as §1
Data set [10] deals with Human immunodeficiency virus type 1 reverse transcriptase (Human immunodeficiency virus 1) (UniProt Q72547).
Data set [11] is described as follows: Cytotoxicity against human MT4 cells by MTT assay. The format is cell-based. The essentials:
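Mock-infected MT-4 cells were exposed to a range of compound concentrations. Viability was read by MTT at day 5. CC50 is the concentration that kills 50% of uninfected cells. The top concentration was limited by compound precipitation in culture medium. Means ± SD from at least two or three experiments.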
A general note: Formazan colour is commonly taken as a measure of viable cells.

Data set [12] relates to Human immunodeficiency virus 1. Put plainly: Resistance index, ratio of ID50 for reverse transcriptase K103N mutant to IC50 for wild-type HIV1 sreverse transcriptase. The essentials:
as §2

The subject of data set [13] is Human immunodeficiency virus 1. Put plainly: Antiviral activity against HIV1 isolates with reverse transcriptase Y181C mutation in human MT4 cells assessed as inhibition of virus-induced cytopathogenicity by MTT assay. The format is functional, organism-based. To be noted: Human immunodeficiency virus 1, MT4. The essentials: as §3
Data set [14] has as its system Human immunodeficiency virus 1. Put plainly: Resistance index, ratio of ID50 for reverse transcriptase L100I mutant to IC50 for wild-type HIV1 reverse transcriptase. The essentials: as §2
The test system of data set [15] is Human immunodeficiency virus type 1 reverse transcriptase (Human immunodeficiency virus 1), Q72547 [Y181I].
Data set [16] is described as follows: Selectivity index, ratio of CC50 for human MT4 cells to EC50 for HIV1 NL4-3. It is filed as toxicity, cell-based. To be noted: read-out: Ratio CC50/EC50. The essentials:
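Computed as CC50/EC50. CC50 comes from MTT viability of mock-infected MT-4 cells and EC50 from MTT protection of NL4-3-infected MT-4 cells, both read at day 5.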

The term pEC50 denotes the negative decadic logarithm of the EC50, by convention in mol/L. The term CC50 denotes the concentration at which the toxic effect on the cells reaches its halfway point. A high value points to lower toxicity to the cells. Take `CC(C)c1c(Cc2c(Cl)cccc2Cl)nc(SCC(=O)c2ccccc2)[nH]c1=O`: the “Ratio EC50” value in data set [1] was 1375; in [2] it was 27; in data set [9], 1275. The ID50 worked out at 27700 nM in data set [3], 10100 nM in data set [6], 31 nM in data set [10] and 16800 nM in [15]. Further, the negative-log EC50 (pEC50) in data set [4] was 8.40; in data set [7] it was 5.29; in [8] it was 5.26; in data set [13] it was 6.96. The Ratio in [5] worked out at 542; in [12] it was 894; in data set [14] it was 326. Further, the CC50 in [11] is above 56000 nM. Further, the selectivity ratio in data set [16] was above 14000.

Take `CCc1c(Cc2c(F)cccc2Cl)nc(SCC(=O)c2ccccc2)[nH]c1=O`: the figures for the “Ratio EC50” value in [1], in data set [2] and in data set [9] were 782, 32 and 100, respectively. For the same compound, the ID50 is above 40000 nM in data set [3], 9700 nM in [6], 8 nM in data set [10] and above 40000 nM in [15]. Moreover, the pEC50 in data set [4] is 7.92; in [7], 5.92; in data set [8] it was 5.03; in [13] it was 6.41. The same compound showed a cytotoxic concentration (CC50) in data set [11] above 12000 nM. Further, in data set [14], the Ratio is 1210. Besides, the selectivity ratio in data set [16] is above 1000.

For the compound `CCc1c(Cc2c(Cl)cccc2Cl)nc(SCC(=O)c2ccc(F)cc2)[nH]c1=O`, the “Ratio EC50” value in [1] is given as 5186; in data set [2], 70; in [9] it was 671. Moreover, the ID50 in [3] was 1790 nM; in [6] it was 1820 nM; in [10], 42 nM; in data set [15], 240 nM. In addition, the pEC50 in data set [4] was 8.15; in [7] it was 5.33; in data set [8] it was 4.44; in data set [13], 6.31. In addition, the Ratio in data set [5] amounted to 6; in data set [12], 43; in [14] it was 43. In [11], this compound came in with a CC50 above 55000 nM. The selectivity ratio in data set [16] is above 7860.

As to `Cc1c(Cc2c(Cl)cccc2Cl)nc(SCC(=O)c2ccccc2)[nH]c1=O`, the “Ratio EC50” value is 232 in data set [1], 13 in [2] and 100 in [9]. The ID50 came out at 12000 nM in data set [3], 7800 nM in [6], 230 nM in data set [10] and 1380 nM in data set [15]. In addition, the pEC50 in data set [4] was 7.42; in data set [7], 5.42; in [8], 5.05; in [13], 6.32. In addition, the Ratio in data set [5] worked out at 6; in data set [12], 53; in data set [14], 34. The CC50 in data set [11] was above 60000 nM. The selectivity ratio in data set [16] was above 1580.

In the case of `CCc1c(Cc2c(Cl)cccc2Cl)nc(SCC(=O)c2ccccc2)[nH]c1=O`, the “Ratio EC50” value in [1] is reported as 714; in [2], 7; in data set [9] it was 171. The ID50 in data set [3] was 1880 nM; in data set [6], 3540 nM; in data set [10], 71 nM; in [15], 330 nM. The negative-log EC50 (pEC50) is 8.15 in data set [4], 5.92 in data set [7], 5.30 in data set [8] and 7.34 in [13]. The Ratio in [5] was found to be 5; in data set [12], 26; in data set [14], 50. The compound also registered a half-maximal cytotoxic concentration (CC50) in data set [11] above 52000 nM. Further, in data set [16], the selectivity ratio is above 7430.

For `CC(C)c1c(Cc2c(F)cccc2Cl)nc(SCC(=O)c2ccccc2)[nH]c1=O`, the results for the “Ratio EC50” value in data set [1], in [2] and in [9] were 1540, 42 and 658, respectively. In addition, the ID50 in data set [3] was 4500 nM; in [6], 1300 nM; in data set [10], 1 nM; in data set [15] it was above 40000 nM. Also, the pEC50 in data set [4] is 8.30; in data set [7] it was 5.48; in data set [8], 5.11; in [13], 6.68. In [11], this compound registered a 50% cytotoxic concentration (CC50) above 12000 nM. Moreover, the Ratio came to 4500 in data set [12] and 1300 in data set [14]. Further, the selectivity ratio in data set [16] is above 2400.
